Data as given in article PMC6301076 (Bioorganic & medicinal chemistry letters, 2018).
Where “and” joins values, the source holds several entries; their conditions need not be identical. Equal entries are not always repeated. Where two headings read alike, the source gives them in different places. Marks after values point to notes of the source that are not given here.

Columns and labels:
[1] = Aqueous solubility by nephelometry; type: physicochemical; conditions: concentration range; for Sol6.5: pH 6.5 phosphate buffer; for Sol2.0: 0.01 M HCl (approx. pH 2.0)
S. mansoni [2] = conditions: cited from earlier work; for single oral dose ED50: S. mansoni mouse model
[3] = tested on: cultured adult S. mansoni; conditions: cited from earlier work
[4] = In vitro intrinsic clearance in human liver microsomes; type: in vitro ADME; conditions: absence of co-factor
Procedure, shortened: (§1)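 Test compound incubated with human or mouse liver microsomes. Control incubations without NADPH detect cofactor-independent degradation, such as by non-specific microsomal esterases. Read-out is intrinsic clearance, also expressed as in vitro half-life.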

[5] = In vitro intrinsic clearance in mouse liver microsomes; type: in vitro ADME; conditions: absence of co-factor
Procedure, shortened: as §1

S. mansoni [6] = experiment: In vivo antischistosomal activity in S. mansoni-infected mice; conditions: 1 × 100 mg/kg po
[7] = after 100 mg/kg oral dose of Ro 13-3978 to mice; cited from earlier work
schistosomula (NTS) = conditions: 10 μM concentration; cited from earlier work
[8] = Plasma exposure after oral administration to mice; type: in vivo; conditions: 100 mg/kg, plasma concentration versus time profile

Row | Sol6.5 [1] | Sol2.0 [1] | SMILES | also measured
1 | 50 to 100 µg/mL |  | CC(C)(NC(=O)Nc1ccccc1)C(=O)O [compound 3] | 
2 |  | 50 to 100 µg/mL | CC(C)(C(=O)O)n1c(=O)[nH]c2cc(C(F)(F)F)c(F)cc21 [compound 10] | 
3 | 25 to 50 µg/mL | 50 to 100 µg/mL | CC(C)(NC(=O)Cc1ccc(F)c(C(F)(F)F)c1)C(=O)O [compound 6] | 
4 |  |  | O=C(C1CCCCC1)N1CC(=O)N2CCc3ccccc3C2C1 (stereo not drawn) [praziquantel, reference compound] | single oral dose ED50 (S. mansoni [2]): 172 mg/kg
5 | >100/>100 μg/mL | >100/>100 μg/mL | O=C(Nc1ccc(F)c(C(F)(F)F)c1)NC1(C(=O)O)CC1 [compound 8] | 
6 | >100/>100 μg/mL | >100/>100 μg/mL | CC(C)(C(=O)O)N1CCCN(c2ccc(F)c(C(F)(F)F)c2)C1=O [compound 4] | 
7 |  |  | CC1(C)NC(=O)N(c2ccc(F)c(C(F)(F)F)c2)C1=O [Ro 13-3978, reference compound] | single oral dose ED50 (S. mansoni [2]): 15 mg/kg; effect on cultured adult S. mansoni [3]: little effect
8 | 50-100/50-100 μg/mL | 50-100/50-100 μg/mL | CC(C)(NC(=O)Nc1ccc(F)c(C(F)(F)F)c1)C(N)=O [compound 12] | 
9 | 3.1-6.3/3.1-6.3 μg/mL | 3.1-6.3/3.1-6.3 μg/mL | CCOC(=O)C(C)(C)NC(=O)Nc1ccc(F)c(C(F)(F)F)c1 [compound 13] | stability in control microsomal incubations [4]: underwent non-NADPH mediated degradation; stability in control microsomal incubations [5]: underwent non-NADPH mediated degradation; S. mansoni WBR (S. mansoni [6]): 70^f %
10 | >100/>100 μg/mL | >100/>100 μg/mL | O=C(O)CNC(=O)Nc1ccc(F)c(C(F)(F)F)c1 [compound 7] | 
11 | 25-50/25-50 μg/mL | 25-50/25-50 μg/mL | CC(C)(CC(=O)Nc1ccc(F)c(C(F)(F)F)c1)C(=O)O [compound 5] | 
12 |  | 25 to 50 µg/mL | CC(C)(NC(=O)Nc1ccc(F)c(C(F)(F)F)c1)C(=O)O [compound 2] | exposure relative to that of Ro 13-3978, based on AUC0-24h [7]: < 1%; S. mansoni WBR (S. mansoni [2]; 1 × 100 mg/kg po, S. mansoni-infected mice, ref 4 (Wang et al.), 100 mg/kg): 67% and 67^d %; activity against cultured adult S. mansoni ([3]; 10 μM concentration): no activity; activity against schistosomula (NTS) (schistosomula (NTS)): no activity; oral absorption [8]: rapid and extensive absorption
13 |  | 50 to 100 µg/mL | CC(C)(C(=O)O)N1Cc2cc(F)c(C(F)(F)F)cc2NC1=O [compound 11] | 
14 |  | 50 to 100 µg/mL | O=C(Nc1ccc(F)c(C(F)(F)F)c1)NC1(C(=O)O)CCC1 [compound 9] | 
